Source: ChEMBL document CHEMBL1145965, “4-Substituted 4-hydroxycyclohexa-2,5-dien-1-ones with selective activities against colon and renal cancer cell lines” (J Med Chem, 2003)

Key:
[1] = test system: HT-29; test: Inhibitory activity against HT-29 colon cancer cell line; type: functional, cell-based; conditions: Homo sapiens
How it was run: (§1)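 Cells grown in RPMI 1640 with 2 mM L-glutamine and 10% fetal calf serum, 37 °C, 5% CO2. Seeded at 5 × 10³ per well, 24 h adherence, then drug 0.1 nM–100 μM final (n = 8; DMSO stocks, dilutions in medium) for 72 h.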

[2] = test system: Panel NCI-60 (60 carcinoma cell lines); test: In vitro mean growth lethal concentration against 60-cell panel; type: functional; conditions: Homo sapiens, read-out: Mean LC50
[3] = test system: Panel NCI-60 (60 carcinoma cell lines); test: In vitro mean growth lethal concentration in renal subpanel against 60-cell panel; type: functional; conditions: Homo sapiens, read-out: Mean LC50
[4] = test system: ACHN; test: In vitro lethal concentration against most sensitive ACHN cell line; type: functional; conditions: Homo sapiens, read-out: LC50 (the source's name)
[5] = test system: HCT-116; test: Inhibitory activity against HCT116 colon cancer cell line; type: functional, cell-based; conditions: Homo sapiens; how it was run: as §1
[6] = test system: Panel NCI-60 (60 carcinoma cell lines); test: In vitro mean growth inhibitory activity against 60-cell panel; type: functional; conditions: Homo sapiens
[7] = test system: SW-620; test: In vitro lethal concentration against least sensitive colon SW-620 cell line; type: functional; conditions: Homo sapiens, read-out: LC50 (the source's name)
[8] = test system: Panel NCI-60 (60 carcinoma cell lines); test: In vitro mean growth lethal concentration in colon subpanel against 60-cell panel; type: functional; conditions: Homo sapiens, read-out: Mean LC50
[9] = test system: HCT-116; test: In vitro lethal concentration against most sensitive colon HCT116 cell line; type: functional; conditions: Homo sapiens, read-out: LC50 (the source's name)
[10] = test system: MCF7; test: Inhibitory activity against MCF-7 mammary carcinoma cell line; type: functional, cell-based; conditions: Homo sapiens; how it was run: as §1
[11] = test system: MDA-MB-468; test: Inhibitory activity against MDA-468 mammary carcinoma cell line; type: functional, cell-based; conditions: Homo sapiens; how it was run: as §1
[12] = test system: A549; test: Inhibitory activity against A549 lung adenocarcinoma cell line; type: functional, cell-based; conditions: Homo sapiens; how it was run: as §1

O=C1C=CC(O)(c2ccccc2)C=C1
IC50 [1]: 3.63 µM | CC50 [2]: 21.9 µM | CC50 [3]: 16.7 µM | CC50 [4]: 5.5 µM | IC50 [5]: 2.22 µM | GI50 [6]: 2.29 µM | CC50 [7]: 51.3 µM | CC50 [8]: 10.6 µM | CC50 [9]: 6.31 µM

COc1ccc2nc(C3(OC)C=CC(=NS(=O)(=O)c4ccc(C)cc4)C=C3)sc2c1 (stereo unspecified)
CC50 [2]: 18.6 µM | CC50 [3]: 11.2 µM | CC50 [4]: 8.32 µM | GI50 [6]: 1.91 µM | CC50 [7]: 77.6 µM | CC50 [8]: 13.2 µM | CC50 [9]: 5.01 µM

COC1(c2nc3ccc(F)cc3s2)C=CC(=NS(=O)(=O)c2ccc(C)cc2)C=C1 (stereo unspecified)
CC50 [2]: 30.2 µM | CC50 [3]: 19.1 µM | CC50 [4]: > 100 µM | GI50 [6]: 1.74 µM | CC50 [7]: > 100 µM | CC50 [8]: 25.6 µM | CC50 [9]: 5.25 µM

O=C1/C(=C\c2ccccc2)CC(O)(c2nc3ccccc3s2)C/C1=C/c1ccccc1 (stereo unspecified)
CC50 [2]: 47.9 µM | CC50 [3]: 37.2 µM | CC50 [4]: 30.9 µM | GI50 [6]: 2.69 µM | CC50 [7]: > 100 µM | CC50 [8]: 17.4 µM | CC50 [9]: 5.37 µM

O=C1C=CC(O)(c2cnc3ccccc3c2)C=C1
IC50 [1]: 0.97 µM | IC50 [10]: 0.77 µM | CC50 [2]: 15.8 µM | CC50 [3]: 9.66 µM | CC50 [4]: 15.1 µM | IC50 [5]: 0.72 µM | GI50 [6]: 1.07 µM | IC50 [11]: 1.7 µM | CC50 [7]: > 100 µM | CC50 [8]: 15.8 µM | CC50 [9]: 4.26 µM

O=C1C=CC(O)(c2cc3ccccc3s2)c2ccccc21 (stereo unspecified)
CC50 [2]: 70.8 µM | CC50 [3]: > 100 µM | CC50 [4]: > 100 µM | GI50 [6]: 2.29 µM | CC50 [7]: > 100 µM | CC50 [8]: > 100 µM | CC50 [9]: > 100 µM

O=C1C=CC(O)(c2nc3ccccc3s2)C(Cl)=C1 (stereo unspecified)
CC50 [2]: 6.31 µM | CC50 [3]: 1.8 µM | CC50 [4]: 0.58 µM | GI50 [6]: 0.46 µM | CC50 [7]: > 100 µM | CC50 [8]: 2.31 µM | CC50 [9]: 0.68 µM

COC1(c2nc3ccc(C)cc3s2)C=CC(=NS(=O)(=O)c2ccc(C)cc2)C=C1 (stereo unspecified)
CC50 [2]: 19.5 µM | CC50 [3]: 10.6 µM | CC50 [4]: 6.92 µM | GI50 [6]: 1.2 µM | CC50 [7]: 95.5 µM | CC50 [8]: 9.92 µM | CC50 [9]: 1.78 µM

O=C1C=CC(O)(c2nc3ccccc3o2)C=C1
IC50 [1]: 0.29 µM | IC50 [10]: 0.39 µM | CC50 [2]: 7.08 µM | CC50 [3]: 1.64 µM | CC50 [4]: 4.9 µM | IC50 [5]: 0.18 µM | GI50 [6]: 0.46 µM | IC50 [11]: 0.35 µM | IC50 [12]: 2.33 µM | CC50 [7]: > 100 µM | CC50 [8]: 1.13 µM | CC50 [9]: 0.87 µM

O=C1C=CC(O)(c2cc3ccccc3o2)C=C1
IC50 [1]: 0.42 µM | CC50 [2]: 7.24 µM | CC50 [3]: 2.4 µM | CC50 [4]: 1 µM | IC50 [5]: 0.16 µM | GI50 [6]: 0.52 µM | IC50 [12]: 2.3 µM | CC50 [7]: > 100 µM | CC50 [8]: 3.66 µM | CC50 [9]: 0.6 µM

O=C1C=CC(O)(c2nccs2)C=C1
IC50 [1]: 0.72 µM | CC50 [2]: 14.5 µM | CC50 [3]: 9.17 µM | CC50 [4]: 7.94 µM | IC50 [5]: 0.62 µM | GI50 [6]: 1.35 µM | CC50 [7]: 26.3 µM | CC50 [8]: 14.5 µM | CC50 [9]: 4.9 µM

O=C1C=CC(O)(c2cc3ccccc3s2)C=C1
IC50 [1]: 0.55 µM | CC50 [2]: 5.75 µM | CC50 [3]: 1.4 µM | CC50 [4]: 0.33 µM | IC50 [5]: 0.17 µM | GI50 [6]: 0.25 µM | IC50 [12]: 2.43 µM | CC50 [7]: > 100 µM | CC50 [8]: 1.69 µM | CC50 [9]: 0.6 µM

O=C1C=CC(O)(c2cc3ccccc3o2)c2ccccc21 (stereo unspecified)
CC50 [2]: 7.76 µM | CC50 [3]: 6.48 µM | CC50 [4]: 5.75 µM | GI50 [6]: 0.74 µM | CC50 [7]: 3.55 µM | CC50 [8]: 7.76 µM | CC50 [9]: 4.9 µM

O=C1CCC(O)(c2nc3ccccc3s2)CC1
CC50 [2]: > 100 µM | CC50 [3]: > 100 µM | CC50 [4]: > 100 µM | GI50 [6]: > 100 µM | CC50 [7]: > 100 µM | CC50 [8]: > 100 µM | CC50 [9]: > 100 µM

O=C1C=CC(O)(c2cccc3ccccc23)C=C1
IC50 [1]: 1.36 µM | IC50 [10]: 0.78 µM | CC50 [2]: 25.7 µM | CC50 [3]: 17 µM | CC50 [4]: 13.2 µM | IC50 [5]: 0.42 µM | GI50 [6]: 1.82 µM | IC50 [11]: 1.77 µM | CC50 [7]: > 100 µM | CC50 [8]: 12.2 µM | CC50 [9]: 5.37 µM

O=C1C=CC(O)(c2cccs2)C=C1
IC50 [1]: 1.25 µM | IC50 [10]: 0.57 µM | CC50 [2]: 30.9 µM | CC50 [3]: 14.4 µM | CC50 [4]: 35.5 µM | IC50 [5]: 0.66 µM | GI50 [6]: 1.78 µM | IC50 [11]: 0.72 µM | CC50 [7]: > 100 µM | CC50 [8]: 32.5 µM | CC50 [9]: 5.89 µM

O=C1C=CC(O)(c2ccccn2)C=C1
IC50 [1]: 0.46 µM | IC50 [10]: 0.72 µM | CC50 [2]: 20.4 µM | CC50 [3]: 11.3 µM | CC50 [4]: 8.91 µM | IC50 [5]: 0.55 µM | GI50 [6]: 1.91 µM | IC50 [11]: 1.5 µM | CC50 [7]: > 100 µM | CC50 [8]: 6.9 µM | CC50 [9]: 5.24 µM

COC1(c2nc3ccccc3s2)C=CC(=NS(=O)(=O)c2ccc(C)cc2)C=C1 (stereo unspecified)
CC50 [2]: 83.2 µM | CC50 [3]: > 100 µM | CC50 [4]: > 100 µM | GI50 [6]: 15.5 µM | CC50 [7]: > 100 µM | CC50 [8]: > 100 µM | CC50 [9]: 44.7 µM

COC1(c2nc3c(F)cccc3s2)C=CC(=NS(=O)(=O)c2ccc(C)cc2)C=C1 (stereo unspecified)
CC50 [2]: 27.5 µM | CC50 [3]: 14.4 µM | CC50 [4]: 7.59 µM | GI50 [6]: 2.57 µM | CC50 [7]: 67.6 µM | CC50 [8]: 26.9 µM | CC50 [9]: 57.5 µM

O=C1C=CC(O)(c2ccc3ccccc3c2)C=C1
IC50 [1]: 2.5 µM | IC50 [10]: 1.3 µM | CC50 [2]: 11.7 µM | CC50 [3]: 4.68 µM | CC50 [4]: 7.76 µM | IC50 [5]: 0.82 µM | GI50 [6]: 0.81 µM | IC50 [11]: 1.4 µM | CC50 [7]: > 100 µM | CC50 [8]: 6.58 µM | CC50 [9]: 4.47 µM

CC1=CC(O)(c2nc3ccccc3s2)C=C(C)C1=O
CC50 [2]: > 100 µM | CC50 [3]: > 100 µM | CC50 [4]: > 100 µM | GI50 [6]: 38.2 µM | CC50 [7]: > 100 µM | CC50 [8]: > 100 µM | CC50 [9]: > 100 µM

Oc1ccc(-c2nc3ccccc3s2)cc1
IC50 [10]: 69.4 µM | CC50 [2]: > 100 µM | CC50 [3]: > 100 µM | CC50 [4]: > 100 µM | GI50 [6]: 33.9 µM | IC50 [11]: 0.4 µM | CC50 [7]: > 100 µM | CC50 [8]: > 100 µM | CC50 [9]: > 100 µM
